Data reported in ChEMBL document CHEMBL1141552, “Synthesis and antitubercular activity of 7-(R)- and 7-(S)-methyl-2-nitro-6-(S)-(4-(trifluoromethoxy)benzyloxy)-6,7-dihydro-5H-imidazo[2,1-b][1,3]oxazines, analogues of PA-824” (Bioorg Med Chem Lett, 2008).

Tests used:
Format in all cases: functional
[1] = tested on: Mycobacterium tuberculosis; assay: Antitubercular activity against Mycobacterium tuberculosis H37Rv 5A1 nitroreductase mutant
In short: (§1)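 Broth dilution MIC99 against Mtb H37Rv (ATCC 27294) and its H37Rv mutants under aerobic conditions. Compound stocks were made in DMSO at 20 mM.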

[2] = tested on: Mycobacterium tuberculosis; assay: Antitubercular activity against Mycobacterium tuberculosis H37Rv T2 nitroreductase mutant; in short: as §1
[3] = tested on: Mycobacterium tuberculosis; assay: Antitubercular activity against Mycobacterium tuberculosis H37Rv T3 nitroreductase mutant; in short: as §1

Measured: MIC

C[C@H]1Oc2nc([N+](=O)[O-])cn2C[C@@H]1OCc1ccc(OC(F)(F)F)cc1
>100 µM: [1] | [2] | [3]

C[C@@H]1Oc2nc([N+](=O)[O-])cn2C[C@@H]1OCc1ccc(OC(F)(F)F)cc1
>100 µM: [1] | [2] | [3]

O=[N+]([O-])c1cn2c(n1)OC[C@@H](OCc1ccc(OC(F)(F)F)cc1)C2 [PRETOMANID]
>100 µM: [1] | [2] | [3]
